MC4R ag barr: MC4R agonists recruiting beta-arrestin, primary screen, cell-based, luminescence, agonist arm of biased-ligand search | Melanocortin receptor 4 (Homo sapiens), P32245 | U2OS MC4R beta-arrestin complementation; percent of melanotan II response, DMSO zero | activation, % at 8.9 µM | actives 0.98% (n = 360,000);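 active = activation above a per-plate cutoff, the mean activation of sample wells on that plate plus 3 SD, cut at about 8% in these data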
MC4R antag cAMP: MC4R antagonists of cAMP signaling, primary screen, cell-based, TR-FRET, antagonist arm of biased-ligand search | Melanocortin receptor 4 (Homo sapiens), P32245 | inhibition, % at 6.5 µM | MC4R-expressing cells, MTII-stimulated cAMP, LANCE TR-FRET | actives 0.48% (n = 360,000);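 active = inhibition above its plate's cutoff, the mean of tested wells on that plate plus 3 SD, cut at about 29% in these data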;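 also: 0% = Melanotan II alone and 100% = Melanotan II plus saturating MCL0020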
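Assay system: U2OS cells stably expressing human melanocortin 4 receptor (MC4R) / Dosing: 6.5 µM / Timing: compound 30 min, challenge 1 h, detection 1 h / Measured by: Eu-cAMP/anti-cAMP TR-FRET, emission 671 nm / Replicates: singlicate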
NTR1 agonist: agonists of human NTR1, primary screen, imaging, U2OS cells, beta-arrestin-GFP, high content; Neurotensin receptor type 1 (Homo sapiens), P30989; NTR1-U2OS beta-arrestin-GFP spot imaging, agonist mode; activation, % at 20 µM; actives 0.17% (n = 330,000); AID 493036, 2011;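 active = activation at or above 40% of the spot to cytoplasm intensity ratio, with at least 20 cells analyzed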;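 also: 0% = DMSO without peptide and 100% = 100 nM NTR1 peptide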
Target sequence (P30989 whole entry, looked up): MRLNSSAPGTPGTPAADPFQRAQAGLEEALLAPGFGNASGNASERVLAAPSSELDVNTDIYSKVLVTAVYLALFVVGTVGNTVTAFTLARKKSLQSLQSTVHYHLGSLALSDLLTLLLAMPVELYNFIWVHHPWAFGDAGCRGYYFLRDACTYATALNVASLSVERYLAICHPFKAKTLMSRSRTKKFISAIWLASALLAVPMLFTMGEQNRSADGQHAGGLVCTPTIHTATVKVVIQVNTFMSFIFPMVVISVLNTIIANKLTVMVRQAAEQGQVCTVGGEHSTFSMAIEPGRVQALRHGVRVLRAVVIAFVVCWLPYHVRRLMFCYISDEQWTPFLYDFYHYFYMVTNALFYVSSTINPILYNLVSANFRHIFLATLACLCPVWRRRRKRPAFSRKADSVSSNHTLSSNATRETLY
AI-2 QS modul: Vibrio harveyi AI-2 quorum sensing modulators, primary screen, JMH597 strain, luminescence/OD600 ratio; actives 0.4% (n = 300,000); Vibrio harveyi JMH597 AI-2 luminescence/OD600 ratio, 9 h; hits give low values; strain lacks LuxN and CqsS sensors; 0 = neutral-control median; activity change, % at 7.5 µM; in the data active = activity change below about -75%, passing the limit was not always enough;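 also: luminescence divided by OD600 gain over 9 h not by final OD600 alone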
* = called active by the depositor; ? = inconclusive; . = no result given. Rows were chosen to be rich in hits. Some 1.8% of all compounds tested hit in one or more screens of this group.

SMILES	MC4R ag barr	MC4R antag cAMP	NTR1 agonist	AI-2 QS modul
O=C(Nc1ccc(Cl)c(S(=O)(=O)N2CCOCC2)c1)c1ccc(Cl)nc1	0.4	6.3	6.5	.
COc1ccc(/C=N/NC(=O)c2nc(Cl)c(Cl)c(N)c2Cl)cc1COc1ccccc1F	7.7	-6.2	3.6	15.8
CC(C)NC(=O)NC(=O)CSc1nnc(COc2ccccc2F)n1C(C)C1CC2CCC1C2 (stereo not given)	9.5*	21.1	26.0	3.8
Cc1ccc(Cn2ccsc2=NC(=O)CCl)cc1	15.1*	9.3	-0.3	1.5
Cc1ccc(CCC(=O)Nc2ccc(Br)cc2)o1	2.8	-0.7	1.8	-88.0*
CC(NCC(=O)Nc1ccccc1C(=O)NC1CC1)c1cccc(C(F)(F)F)c1 (stereo not given)	-0.5	5.6	3.5	.
COc1ccc(C2Nc3ccccc3C(=O)N2c2ccc(F)cc2)cc1CSc1ccccn1 (stereo not given)	33.0*	-2.6	18.9	9.3
Cc1cc(OCC(=O)OCC(=O)N(C)C2CCS(=O)(=O)C2)ccc1Cl (stereo not given)	0.6	4.2	0.2	.
Cc1cccc(NC(=S)N/N=C/c2ccc([N+](=O)[O-])s2)c1	-1.7	21.2	3.4	-212.1*
CCOc1ccc(NC(=O)NCCCCc2ccccc2)cc1	9.0*	-1.4	0.8	-1.9
COc1ccc2cc3cc(C(=O)NCCC(C)C)oc3nc2c1	8.8*	11.4	-1.5	12.8
Cc1cccc(C(=O)OCC(=O)NCc2cccs2)c1	-1.8	5.3	0.5	13.8
O=C1[C@@H]2Cc3c([nH]c4ccccc34)C(c3ccccc3)N2C(=O)CN1C1CCN(Cc2ccccc2)CC1 (stereo not given in full)	3.3	-6.2	4.3	2.6
CCCCCn1c2c(c(=N)c3ccccc31)CCC2	0.0	5.7	3.4	10.9
CCSc1nnc(-c2c[nH]c3ccccc23)o1	-1.1	3.2	1.9	9.5
CC(c1ccco1)N(C(=O)c1cc(Cl)cc(Cl)c1)c1ccccn1 (stereo not given)	-1.4	6.8	1.5	-7.9
S=C(Nc1ccc(Cl)c(Cl)c1)NC1CCN(Cc2ccccc2)CC1	22.2*	3.9	20.9	-59.0
CCOc1ccc(C(=O)NC(=S)Nc2ccc(N3CCCCC3)cc2)cc1[N+](=O)[O-]	47.2*	0.3	1.5	42.2
COc1ccc(C=O)cc1COc1ccc(Cl)cc1[N+](=O)[O-]	9.9*	-7.4	2.6	14.5
O=C(Nc1ccccc1)Nc1ccccc1C(=O)NCC1CC1	4.7	-3.2	-0.9	23.5
CCc1ccc(S(=O)(=O)/N=C2/C=C(Sc3ncn[nH]3)C(=O)c3ccccc32)cc1	-1.0	60.0*	.	.
N#CCC(=O)NNC(=S)NC(=O)C(c1ccccc1)c1ccccc1	1.8	1.9	0.5	24.8
COC(=O)c1cc(=O)n(Cc2ccc3c(c2)OCO3)c(=Nc2ccc(F)cc2)s1	-0.2	4.5	4.9	9.5
O=C(c1ccc(S(=O)(=O)c2ccccc2)cc1)N1CCc2ccccc2C1	-1.7	3.0	-0.7	19.0
CC1c2cc3c(cc2CCN1C(=O)c1cccc(Cl)c1)OCCCO3 (stereo not given)	-1.7	1.2	1.4	12.1
SMILES	MC4R ag barr	MC4R antag cAMP	NTR1 agonist	AI-2 QS modul
CCCCN1CC[C@H]2C=CC[C@@H](C(=O)NCc3ccc(OC)cc3)[C@H]2C1=O	-2.3	3.1	0.0	11.0
O=C1OCCN1/N=C/c1ccc([N+](=O)[O-])o1	-0.7	-7.5	-0.4	?
Cc1cc(NC(=O)C(Cl)c2ccccc2)no1 (stereo not given)	-0.1	1.6	2.9	-86.0*
COc1ccc(C)c2sc(N(CCCN(C)C)C(=O)c3ccc(S(=O)(=O)N4CCc5ccccc5C4)cc3)nc12	36.7*	-4.4	.	5.3
O=C(Nc1ccccn1)C1CCN(S(=O)(=O)c2ccc(Cl)cc2)CC1	0.3	8.1	-0.1	19.3
Cc1ccc(CSCCC(=O)NCCc2ccc(Cl)cc2)cc1	8.6*	7.7	-2.0	13.6
Cc1cc(Oc2ccc(Br)cc2)nc(SCC(=O)c2ccccc2)n1	8.6*	4.6	11.3	14.3
Cc1cccc2sc(N(CCCN(C)C)C(=O)c3ccco3)nc12	-2.2	-0.4	-1.1	4.8
C=CCNC(=O)c1c(N)n(-c2ccc3c(c2)OCO3)c2nc3ccccc3nc12	8.7*	3.2	0.7	10.8
O=S(=O)(NC1CC1)c1ccc(S(=O)(=O)N2CCCC3(CCCCC3)C2)cc1	9.8*	10.3	2.5	17.7
O=C(Nc1ncc(Cc2ccc(SC(F)F)cc2)s1)c1ccc(OC(F)F)cc1	32.7*	11.2	5.5	16.7
COc1ccccc1C(=O)C1CCCN(C(=O)c2cccc(Cn3cccn3)c2)C1 (stereo not given)	-0.1	0.2	-0.5	32.2
O=[N+]([O-])c1cc(Cl)c(O)c2ncccc12	-6.0	0.9	7.1	-88.1*
Cc1oc2c(c1C(=O)O)C(=O)c1ccccc1C2=O	-0.3	3.3	-3.1	-82.6*
Cc1cccc(-n2ncc3c(N4CC(C)CC(C)C4)ncnc32)c1 (stereo not given)	8.4*	-2.5	2.8	26.5
COc1ccccc1NC(=O)COC(=O)c1ccc([N+](=O)[O-])s1	-3.2	9.6	4.1	-87.0*
Cn1c(C(=O)N2CCCC(Nc3ccc(F)cc3)C2)cc2ccccc21 (stereo not given)	-1.7	3.7	1.5	0.4
O=C(Nc1cc(Cl)ccc1-n1cncn1)c1cccc(S(=O)(=O)N2CCOCC2)c1	-1.6	-1.1	2.0	.
CSc1ccccc1NC(=O)CSc1nnc(CNC(=O)c2ccccc2F)n1C	1.1	0.3	-0.1	15.8
COc1cccc(N(C(=O)c2snc(C(N)=O)c2N)C(C(=O)NCC2CCCO2)c2ccc(F)cc2)c1 (stereo not given)	-0.8	3.5	0.9	8.8
O=C(CCl)N(c1ccccc1)C1CCCCC1	9.1*	2.9	1.1	34.0
COc1ccc(CN(CCC(c2ccccc2)c2ccc(OC(C)C)cc2)C(=O)CCl)cc1OC (stereo not given)	21.3*	25.9	24.5	21.7
COc1cccc(CN2CC(C(=O)NC3CCC(O)CC3)CCC2=O)c1 (stereo not given)	-0.9	10.2	2.5	19.2
O=C(NNS(=O)(=O)c1ccccc1)c1ccc(S(=O)(=O)N2CCCCC2)cc1	-0.6	8.3	1.1	-95.6*
COc1ccccc1N(C(=O)CCl)c1cn(C(C)=O)c2ccccc12	8.6*	5.9	6.3	34.4
SMILES	MC4R ag barr	MC4R antag cAMP	NTR1 agonist	AI-2 QS modul
N#C/C(=C\c1c[nH]c2ccc(Br)cc12)c1ccccn1	3.5	13.1	51.0*	-3.5
COc1ccc(S(=O)(=O)N(C)c2ccc(C(=O)Nc3cccnc3)cc2)cc1OC	-1.7	-6.8	0.5	32.1
CN(C(=O)CCN1C(=O)S/C(=C\c2ccccc2)C1=O)C1CCS(=O)(=O)C1 (stereo not given)	-2.3	0.9	-0.2	39.4
O=C(N/N=C/c1cc(Br)ccc1O)c1ccncc1	-3.1	7.6	0.0	-94.1*
CCOCCCNC(=O)/C(C#N)=C/c1ccc(-c2ccc(S(=O)(=O)N3CCOCC3)cc2)o1	-2.8	-5.7	-0.8	23.3
COc1cc(CNCc2ccccn2)ccc1OCc1ccc(Cl)cc1Cl	9.2*	29.8*	-1.0	41.9
CC(=O)Nc1c(Cl)cc2c(c1Cl)Cc1cc(C#N)ccc1-2	4.9	5.1	.	.
COc1ccc(NC(=O)N(C)C[C@H]2OCCCC[C@H](C)Oc3ccc(NC(=O)Nc4ccc5c(c4)OCO5)cc3C(=O)N([C@@H](C)CO)C[C@@H]2C)cc1	1.9	12.8	.	.
O=C(COC(=O)c1ccccc1NC(=O)c1ccco1)Nc1ncc(Cl)cc1Cl	0.1	3.5	-0.5	-1.7
